Source: ChEMBL document CHEMBL3751737, “Synthesis, antibacterial and cytotoxic activities of new biflorin-based hydrazones and oximes” (2016)
Values after ≈ are worked out from the molar mass of the structure shown. Active and inactive are the calls of the source. The calls are words filed in the database; no cut-off is given here.

Legend:
Format in all cases: functional
Escherichia coli [1] = assay: Antibacterial activity against Escherichia coli ATCC 10536 after 24 hrs by broth microdilution method
Procedure, shortened: (§1)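 Broth microdilution in BHI following CLSI M100-S16. Strains were activated in BHI for 24 h at 35 ± 2 °C, adjusted to 0.5 McFarland, and diluted to a final inoculum of 5 x 10^5 CFU/mL. Samples were dissolved in water/DMSO and tested at final 512-8 µg/mL, in triplicate. Plates were incubated 24 h at 35 ± 2 °C, then 0.01% resazurin was added. MIC was the lowest concentration preventing the visual blue-to-red change. Amikacin, gentamicin and neomycin served as positive controls.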

Escherichia coli [2] = assay: Antibacterial activity against Escherichia coli 27 after 24 hrs by broth microdilution method; procedure, shortened: as §1
OVCAR-8 = assay: (§2) Cytotoxicity against human OVCAR8 cells assessed as growth inhibition at 5 ug/ml after 72 hrs by MTT assay
Procedure, shortened: (§3)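 Cells were grown in RPMI 1640 with 10% FBS and 1% antibiotic at 37 °C under 5% CO2, and seeded at 0.1 x 10^6 cells/mL. Samples were dissolved in DMSO and tested at 5 µg/mL for 72 h. MTT was added for 3 h, the precipitate was dissolved in DMSO, and absorbance was read at 595 nm. Potential was rated on an intensity scale.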

Enterococcus faecalis = assay: Antibacterial activity against Enterococcus faecalis ATCC 4083 after 24 hrs by broth microdilution method; procedure, shortened: as §1
Staphylococcus aureus [3] = assay: Antibacterial activity against Staphylococcus aureus 358 after 24 hrs by broth microdilution method; procedure, shortened: as §1
SF-295 = assay: (§4) Cytotoxicity against human SF295 cells assessed as growth inhibition at 5 ug/ml after 72 hrs by MTT assay; procedure, shortened: as §3
Proteus vulgaris = assay: Antibacterial activity against Proteus vulgaris ATCC 13315 after 24 hrs by broth microdilution method; procedure, shortened: as §1
HCT-116 = assay: (§5) Cytotoxicity against human HCT116 cells assessed as growth inhibition at 5 ug/ml after 72 hrs by MTT assay
Procedure, shortened: (§6)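 Cells were maintained in RPMI 1640 with 10% FBS and 1% antibiotic at 37 °C under 5% CO2. Samples were dissolved in DMSO and tested at a single 5 µg/mL for 72 h. Viability was read by MTT: 3 h incubation, formazan dissolved in DMSO, absorbance at 595 nm. Results were graded on an intensity scale.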

Staphylococcus aureus [4] = assay: Antibacterial activity against Staphylococcus aureus ATCC 25923 after 24 hrs by broth microdilution method; procedure, shortened: as §1
Staphylococcus aureus [5] = assay: Antibacterial activity against Staphylococcus aureus ATCC 12692 after 24 hrs by broth microdilution method; conditions: ATCC 12692, 24 h
Shigella flexneri = assay: Antibacterial activity against Shigella flexneri ATCC 12022 after 24 hrs by broth microdilution method; conditions: ATCC 12022, 24 h
Staphylococcus aureus [6] = assay: Antibacterial activity against Staphylococcus aureus ATCC 12624 after 24 hrs by broth microdilution method; conditions: ATCC 12624, 24 h
Vibrio cholerae = assay: Antibacterial activity against Vibrio cholerae ATCC 15748 after 24 hrs by broth microdilution method; conditions: ATCC 15748, 24 h
Escherichia coli [7] = assay: Antibacterial activity against Escherichia coli ATCC 25922 after 24 hrs by broth microdilution method; conditions: ATCC 25922, 24 h
[8] = as §2; conditions: OVCAR-8, 72 h, read-out: GI; procedure, shortened: as §3
Staphylococcus aureus [9] = assay: Antibacterial activity against Staphylococcus aureus ATCC 6538 after 24 hrs by broth microdilution method; conditions: ATCC 6538, 24 h
Aeromonas caviae = assay: Antibacterial activity against Aeromonas caviae ATCC 15468 after 24 hrs by broth microdilution method; conditions: ATCC 15468, 24 h
Listeria monocytogenes = assay: Antibacterial activity against Listeria monocytogenes ATCC 19117 after 24 hrs by broth microdilution method; conditions: ATCC 19117, 24 h
[10] = as §4; conditions: SF-295, 72 h, read-out: GI; procedure, shortened: as §3
Klebsiella pneumoniae = assay: Antibacterial activity against Klebsiella pneumoniae ATCC 10031 after 24 hrs by broth microdilution method; conditions: ATCC 10031, 24 h
[11] = as §5; conditions: HCT-116, 72 h, read-out: GI; procedure, shortened: as §6
Bacillus cereus = assay: Antibacterial activity against Bacillus cereus ATCC 33018 after 24 hrs by broth microdilution method; conditions: ATCC 33018, 24 h
Pseudomonas aeruginosa = assay: Antibacterial activity against Pseudomonas aeruginosa ATCC 15442 after 24 hrs by broth microdilution method; conditions: ATCC 15442, 24 h
[12] = Staphylococcus aureus, 358, 24 h

Compound	MIC (Escherichia coli [1]; ATCC 10536, 24 h) [µg/mL]	MIC (Escherichia coli [2]; Escherichia coli, 27, 24 h) [µg/mL]	growth inhibition (GI) (OVCAR-8)	MIC (Enterococcus faecalis; ATCC 4083, 24 h) [µg/mL]	MIC (Staphylococcus aureus [3]; [12]) [µg/mL]	growth inhibition (GI) (SF-295)	MIC (Proteus vulgaris; ATCC 13315, 24 h) [µg/mL]	growth inhibition (GI) (HCT-116)	MIC (Staphylococcus aureus [4]; ATCC 25923, 24 h) [µg/mL]	also measured
CC(C)=CCCC1=COC2=C(C)C(=O)/C(=N\Nc3ccc([N+](=O)[O-])cc3[N+](=O)[O-])c3c(C)ccc1c32	512 (≈ 1050 µM)	≥ 1020	inactive	512 (≈ 1050 µM)	512 (≈ 1050 µM)	inactive	512 (≈ 1050 µM)	inactive	512 (≈ 1050 µM)	–
CC(C)=CCCC1=COC2=C(C)C(=O)C(=O)c3c(C)ccc1c32	128 (≈ 415 µM)	256 (≈ 830 µM)	–	32 (≈ 104 µM)	128 (≈ 415 µM)	–	16 (≈ 51.9 µM)	–	64 (≈ 208 µM)	MIC (Staphylococcus aureus [5]): ≥ 1020 µg/mL; MIC (Shigella flexneri): ≥ 1020 µg/mL; MIC (Staphylococcus aureus [6]): ≥ 1020 µg/mL; MIC (Vibrio cholerae): ≥ 1020 µg/mL; MIC (Escherichia coli [7]): ≥ 1020 µg/mL; inhibition of growth at 5 µg/mL [8]: 75%; MIC (Staphylococcus aureus [9]): ≥ 1020 µg/mL; MIC (Aeromonas caviae): ≥ 1020 µg/mL; MIC (Listeria monocytogenes): ≥ 1020 µg/mL; inhibition of growth at 5 µg/mL [10]: 75%; MIC (Klebsiella pneumoniae): ≥ 1020 µg/mL; inhibition of growth at 5 µg/mL [11]: 75%; MIC (Bacillus cereus): ≥ 1020 µg/mL; MIC (Pseudomonas aeruginosa): ≥ 1020 µg/mL
GENTAMICIN	–	–	–	–	–	–	–	–	–	MIC (Escherichia coli [1]): 128 µg/mL; MIC (Escherichia coli [2]): 512 µg/mL; MIC (Enterococcus faecalis): 32 µg/mL; MIC (Staphylococcus aureus [3]): 8 µg/mL; MIC (Proteus vulgaris): 64 µg/mL; MIC (Staphylococcus aureus [4]): 32 µg/mL
NCC[C@H](O)C(=O)N[C@@H]1C[C@H](N)[C@@H](O[C@H]2O[C@H](CN)[C@@H](O)[C@H](O)[C@H]2O)[C@H](O)[C@H]1O[C@H]1O[C@H](CO)[C@@H](O)[C@H](N)[C@H]1O [AMIKACIN]	–	128 (≈ 219 µM)	–	256 (≈ 437 µM)	256 (≈ 437 µM)	–	512 (≈ 874 µM)	–	256 (≈ 437 µM)	–
CO/N=C1\C(=O)C(C)=C2OC=C(CCC=C(C)C)c3ccc(C)c1c32	≥ 1020	128 (≈ 379 µM)	inactive	32 (≈ 94.8 µM)	64 (≈ 190 µM)	inactive	64 (≈ 190 µM)	inactive	32 (≈ 94.8 µM)	–
CC(C)=CCCC1=COC2=C(C)C(=O)/C(=N\Nc3ccccc3)c3c(C)ccc1c32	≥ 1020	≥ 1020	inactive	512 (≈ 1280 µM)	≥ 1020	inactive	≥ 1020	inactive	256 (≈ 642 µM)	–
CC(C)=CCCC1=COC2=C(C)C(=O)/C(=N\O)c3c(C)ccc1c32	≥ 1020	512 (≈ 1580 µM)	inactive	256 (≈ 792 µM)	≥ 1020	inactive	512 (≈ 1580 µM)	inactive	256 (≈ 792 µM)	–
NCC1O[C@H](O[C@H]2[C@@H](O)[C@H](O[C@H]3[C@H](O)[C@@H](N)C[C@@H](N)[C@@H]3O[C@H]3O[C@H](CN)[C@@H](O)[C@H](O)[C@H]3N)O[C@@H]2CO)[C@H](N)[C@@H](O)[C@@H]1O (some centres not stated)	512 (≈ 833 µM)	128 (≈ 208 µM)	–	128 (≈ 208 µM)	32 (≈ 52.1 µM)	–	512 (≈ 833 µM)	–	32 (≈ 52.1 µM)	–
CCO/N=C1\C(=O)C(C)=C2OC=C(CCC=C(C)C)c3ccc(C)c1c32	512 (≈ 1460 µM)	128 (≈ 364 µM)	inactive	16 (≈ 45.5 µM)	64 (≈ 182 µM)	inactive	512 (≈ 1460 µM)	inactive	32 (≈ 91.1 µM)	–
